The conditions of data set [1]: for Maximum tolerated dose (MTD): 21-day cycles (DL 7).
Data set [2] deals with refractory solid tumors and lymphoid malignancies. The data set can be described thus: Phase I trial: tumor response by RECIST 1.0. In kind it is in vivo, human.
Data set [3] can be described thus: Veliparib plasma pharmacokinetics. Format: in vivo, human. The gist of the method: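 The oral test compound was dosed once daily at 20–60 mg with oral alkylator 50 or 100 mg daily. Plasma was sampled pre-dose and 0.5, 1, 1.5, 2, 3, 4, 6, 8 and 24 h post-dose on cycle 1 day 1 and on the last dosing day (7, 14 or 21). Blood was spun at 1,000 × g and plasma held at -70°C. Levels were read by LC-MS validated to FDA guidelines. Days were compared by two-tailed paired exact Wilcoxon test, with P < 0.05 taken as significant.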

Data set [4] has as its system poly(ADP-ribose) (PAR), a product of PARP. The data set can be described thus: PAR levels in tumor biopsies. Format: in vivo, human. Particulars: all five patients with paired pre- and post-dose biopsies, after 7 or 21 days of treatment; with cyclophosphamide.
In another data set the test system is γH2AX. The data set can be described thus: γH2AX levels in circulating tumor cells. In kind it is in vivo, human. To be noted: day 2 of cycle 1; of nine patients with detectable CTCs; with cyclophosphamide. Put shortly: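 During cycle 1, patients took the oral test compound once daily (20–60 mg) with daily oral alkylator (50 or 100 mg). Circulating tumour cells were scored for γH2AX positivity by a validated immunofluorescence assay run to standard operating procedures and compared with each patient's baseline.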

For data set [5] the following is noted: high-dose veliparib, preclinical model; cited from earlier work.
The conditions of data set [6]: studies conducted with veliparib; cited from earlier work.
A further data set concerns PARP. Particulars: 24 hours after a single 50 mg dose; phase 0 trial; cited from earlier work.

Where two headings read alike, the source gives them in different places.

As to `O=P1(N(CCCl)CCCl)NCCCO1` (centres unmarked) [cyclophosphamide], the “Maximum tolerated dose (MTD)” value in data set [1] (cyclophosphamide daily with veliparib 60 mg daily) was found to be 50 mg.
For `C[C@]1(c2nc3c(C(N)=O)cccc3[nH]2)CCCN1` [veliparib, Veliparib], the “Total No. of cycles” value in data set [2] (partial response, patient 15, breast cancer, dose level 5, with cyclophosphamide) stood at 4 cycles. Also, the “Patients with prolonged stable disease among patients with known BRCA mutations” value in data set [2] (thirteen patients with known BRCA mutations, with cyclophosphamide) is recorded as “three”. Further, the “Patients with partial response” value in data set [2] (veliparib with metronomic cyclophosphamide, 35 patients enrolled, RECIST 1.0) is “Seven”. Besides, the “Changes in PK parameters between baseline and day 7, 14, or 21” value in data set [3] (co-administered metronomic cyclophosphamide) is given as “No statistically significant changes”. The half-life (commonly how long it takes for the measured level to halve) in data set [3] (human, plasma, oral) is 5 ± 1.5 h. Further, the “PK behavior of veliparib at DL 5 compared with other DLs” value in data set [3] (three patients on DL 5 (100 mg cyclophosphamide)) is listed as “not different”. In addition, in data set [4], the “Decrease in PAR levels in tumor biopsies” value is given as “greater than 80%”. The “Patients with an increased percentage of γH2AX-positive CTCs” value in the data set with γH2AX is recorded as “Seven”. The “Tolerability of the study regimen” value in data set [1] (in vivo) was “well tolerated”. Further, the “Maximum tolerated dose (MTD)” value in data set [1] (veliparib daily with cyclophosphamide 50 mg daily) was found to be 60 mg. For the same compound, the Seizures result in data set [5] is recorded as “caused seizures”. Besides, the “Cardiac toxicity related to study drug” value in data set [6] is “no indication of cardiac toxicity”. In addition, the “Inhibition of PARP activity in tumor biopsies” value in the data set on PARP is on record as “greater than 48%”.

The record behind these values is PMC3306481 (Clinical Cancer Research, 2012).
